The record followed here is ChEMBL document CHEMBL3112537, “A novel series of 6-substituted 3-(pyrrolidin-1-ylmethyl)chromen-2-ones as selective monoamine oxidase (MAO) A inhibitors” (Eur J Med Chem, 2014).

Data set [1] can be described thus: Aqueous solubility of the compound in saline solution. The class given is physicochemical.
The species named for the next data set is Homo sapiens. As to the kind of experiment: Selectivity index, ratio of IC50 for human recombinant MAO-B to IC50 for human recombinant MAO-A. The method, boiled down: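 Selectivity index for MAO A = IC50(MAO B)/IC50(MAO A), with both human isoforms assayed against kynuramine substrate.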
In data set [2] the target is T1, Amine oxidase [flavin-containing] A (Homo sapiens, UniProt P21397).
T1 sequence (P21397 whole entry): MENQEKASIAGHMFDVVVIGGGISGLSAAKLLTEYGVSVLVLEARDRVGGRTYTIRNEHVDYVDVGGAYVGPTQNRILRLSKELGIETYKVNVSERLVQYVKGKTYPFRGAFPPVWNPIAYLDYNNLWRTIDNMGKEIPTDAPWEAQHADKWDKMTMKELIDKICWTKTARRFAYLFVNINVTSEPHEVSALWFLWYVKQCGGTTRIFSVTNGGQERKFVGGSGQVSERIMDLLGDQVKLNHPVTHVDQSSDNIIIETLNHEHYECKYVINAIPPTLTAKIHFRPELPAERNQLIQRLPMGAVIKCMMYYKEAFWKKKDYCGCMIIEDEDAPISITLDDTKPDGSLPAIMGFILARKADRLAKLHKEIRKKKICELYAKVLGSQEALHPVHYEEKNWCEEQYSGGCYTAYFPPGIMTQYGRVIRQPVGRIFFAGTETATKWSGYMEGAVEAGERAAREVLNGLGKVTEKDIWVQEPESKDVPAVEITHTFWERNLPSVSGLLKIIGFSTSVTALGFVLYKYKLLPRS
As to the kind of experiment: Inhibition of human recombinant MAO-A assessed as kynuramine oxidation to 4-hydroxyquinoline after 40 mins by LC-MS/MS analysis. The method, boiled down:
(§1)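 Human MAO A and MAO B inhibition using kynuramine as a mixed substrate for both isoforms. IC50 is given as the mean ± SE of duplicate determinations.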

Data set [3] deals with T2, Amine oxidase [flavin-containing] B (Homo sapiens, UniProt P27338).
T2 sequence (P27338 whole entry): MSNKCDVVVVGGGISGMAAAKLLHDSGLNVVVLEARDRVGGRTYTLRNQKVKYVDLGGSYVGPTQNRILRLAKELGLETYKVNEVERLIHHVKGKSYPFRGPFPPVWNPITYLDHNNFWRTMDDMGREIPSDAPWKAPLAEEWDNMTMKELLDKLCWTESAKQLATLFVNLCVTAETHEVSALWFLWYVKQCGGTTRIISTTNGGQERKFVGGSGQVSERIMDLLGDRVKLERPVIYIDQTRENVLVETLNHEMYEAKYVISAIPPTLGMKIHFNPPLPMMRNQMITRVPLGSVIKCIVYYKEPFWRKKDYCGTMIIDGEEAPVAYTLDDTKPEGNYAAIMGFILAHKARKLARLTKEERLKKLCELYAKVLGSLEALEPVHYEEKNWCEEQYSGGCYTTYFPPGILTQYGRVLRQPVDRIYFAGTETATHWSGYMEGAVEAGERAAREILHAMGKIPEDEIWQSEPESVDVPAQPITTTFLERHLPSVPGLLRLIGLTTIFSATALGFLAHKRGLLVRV
In words: Inhibition of human recombinant MAO-B assessed as kynuramine oxidation to 4-hydroxyquinoline after 40 mins by LC-MS/MS analysis. The method, boiled down: as §1

Data set [4] in a line: Metabolic stability in rat liver microsomes assessed as compound remaining at 5 uM after 60 mins by LC-MS/MS analysis. The class given is ADME. Conditions: read-out: Stability. The gist of the method: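 Incubation with rat liver microsomes, read as % of compound remaining after 60 min.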
Another data set deals with D(2) dopamine receptor (Homo sapiens, UniProt P14416). In words: Antagonist activity at dopamine D2 receptor (unknown origin) expressed in HEK cells co-expressing Gqi5 assessed as inhibition of dopamine-induced effect by FLIPR assay. The data set is classed as cell-based, HEK293.
Sequence of D(2) dopamine receptor (P14416 whole entry): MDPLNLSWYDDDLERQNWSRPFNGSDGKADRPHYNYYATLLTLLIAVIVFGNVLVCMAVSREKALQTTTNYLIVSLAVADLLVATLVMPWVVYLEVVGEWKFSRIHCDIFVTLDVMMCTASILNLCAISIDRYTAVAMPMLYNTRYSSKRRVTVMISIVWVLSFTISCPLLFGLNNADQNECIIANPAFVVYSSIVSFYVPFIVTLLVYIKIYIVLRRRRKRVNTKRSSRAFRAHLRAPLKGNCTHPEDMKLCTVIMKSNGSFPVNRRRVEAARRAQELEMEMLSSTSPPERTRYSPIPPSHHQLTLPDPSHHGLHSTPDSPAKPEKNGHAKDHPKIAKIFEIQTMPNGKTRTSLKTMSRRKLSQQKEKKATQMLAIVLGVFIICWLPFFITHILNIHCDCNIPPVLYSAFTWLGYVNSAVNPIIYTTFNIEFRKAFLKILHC
The test system of data set [5] is Rattus norvegicus. In words: In vivo inhibition of MAO-A in Sprague-Dawley rat assessed as 3-methoxytyramine level in brain striatum at 100 umol/kg, sc after 1 hr by HPLC/EC analysis relative to control. The data set is classed as functional. On the set-up: scale not given: the % may be the effect or the level left. The gist of the method:
(§2)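 Freely moving rats dosed subcutaneously and sacrificed 1 h later. Striatal DOPAC, 3-MT and 5-HIAA were measured post mortem and expressed as % of saline control (n = 4). Significance was by Student's t-test, P < 0.05.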

Data set [6] concerns Rattus norvegicus. In words: In vivo inhibition of MAO-A in Sprague-Dawley rat assessed as 5-hydroxyindoleacetic acid in brain striatum at 100 umol/kg, sc after 1 hr by HPLC/EC analysis relative to control. The class given is functional. Also on record: scale not given: the % may be the effect or the level left. The gist of the method: as §2
The test system of data set [7] is Rattus norvegicus. As to the kind of experiment: In vivo inhibition of MAO-A in Sprague-Dawley rat assessed as 3,4-dihydroxyphenylacetic acid level in brain striatum at 100 umol/kg, sc after 1 hr by HPLC/EC analysis relative to control. Also on record: scale not given: the % may be the effect or the level left. The class given is functional. The gist of the method: as §2

In the case of `CCCNCc1cc2ccccc2oc1=O.Cl`, the solubility in data set [1] is over 5000 µg/mL.
Take `CCCNCc1cc2ccccc2oc1=O` [listing 1 of 2 here]: in the data set filed under Homo sapiens, the Ratio IC50 is 3.6.
Take `Cl.O=c1oc2ccccc2cc1CN1CCCC1`: the solubility in data set [1] is over 5000 µg/mL.
Consider `CCCOc1ccc2oc(=O)c(CN3CCCC3)cc2c1`, for which the IC50 is 2.16 µM in data set [2] and 22.3 µM in data set [3]. In addition, in the data set listed under Homo sapiens, the Ratio IC50 stood at 10.3.
For `O=c1oc2ccc(OCc3ccccc3)cc2cc1CN1CCCC1`, the IC50 in data set [2] and in [3] was over 100 µM each time.
For the compound `O=c1oc2ccc(OC(F)(F)F)cc2cc1CN1CCCC1`, the values for the IC50 (in [2]; on D(2) dopamine receptor; in data set [3]) were 4.24 µM, over 26 µM and over 100 µM, respectively. Besides, the remaining at 1 h, 5 µM in data set [4] came to 3%. Besides, the Ratio IC50 in the data set filed under Homo sapiens was over 23.5.
Turning to `O=c1oc2ccc([N+](=O)[O-])cc2cc1CN1CCCC1`, the Activity was 75% in the data set on Rattus norvegicus [5], 118% with Rattus norvegicus [6] and 105% in the data set on Rattus norvegicus [7]. For the same compound, the IC50 is over 100 µM in [2], over 30 µM at D(2) dopamine receptor and over 100 µM in [3].
Consider `O=c1oc2ccccc2cc1CN1CCCC1` [listing 1 of 2 here], for which the Activity was determined as 164% with Rattus norvegicus [5], 106% with Rattus norvegicus [6] and 58% in the data set on Rattus norvegicus [7]. Also, the 50% inhibitory concentration (IC50) in [2] was 6.32 µM; in data set [3], over 100 µM. Also, the remaining at 1 h, 5 µM in data set [4] is under 5%.
Consider `Cl.O=c1oc2ccc([N+](=O)[O-])cc2cc1CN1CCCC1`, for which the solubility in data set [1] was over 5000 µg/mL.
On the same count and under the same terms, under `Br.O=c1oc2ccc(O)cc2cc1CN1CCCC1` stands over 5000 µg/mL; under `Cl.Nc1ccc2oc(=O)c(CN3CCCC3)cc2c1`, over 5000 µg/mL.
As to `O=c1oc2ccccc2cc1CN1CCCC1` [listing 2 of 2 here], in the data set listed under Homo sapiens, the Ratio IC50 was over 15.8.
Same read-out and setting: for `N[C@@H]1C[C@H]1c1ccccc1.N[C@H]1C[C@@H]1c1ccccc1` the value was 1.
As for `COc1ccc2oc(=O)c(CN3CCCC3)cc2c1` [listing 1 of 2 here], the figures for the Activity in the data set on Rattus norvegicus [5], in the data set on Rattus norvegicus [6] and in the data set with Rattus norvegicus [7] were 129%, 90% and 65%, respectively. Moreover, the concentration for half-maximal inhibition (IC50) was 4.48 µM in data set [2], over 30 µM at D(2) dopamine receptor and over 100 µM in [3].
With `O=c1oc2ccc(O)cc2cc1CN1CCCC1`, in the data set listed under Homo sapiens, the Ratio IC50 was over 68.
Take `CCCNCc1cc2ccccc2oc1=O` [listing 2 of 2 here]: the Activity in the data set on Rattus norvegicus [5] is given as 89%; in the data set on Rattus norvegicus [6], 116%; in the data set with Rattus norvegicus [7], 70%. For the same compound, the IC50 in data set [2] is 17.1 µM; on D(2) dopamine receptor it was over 30 µM; in [3], 62.3 µM. The remaining at 1 h, 5 µM in [4] was determined as 0%.
In data set [1], `COc1ccc2oc(=O)c(CN3CCCC3)cc2c1.Cl` showed a solubility of over 5000 µg/mL.
With `COc1ccc2oc(=O)c(CN3CCCC3)cc2c1` [listing 2 of 2 here], the Ratio IC50 in the data set listed under Homo sapiens is over 22.3.
With `CCCCOc1ccc2oc(=O)c(CNCC)cc2c1`, the IC50 in data set [2] is 1.95 µM; in data set [3], 7.34 µM. In the data set listed under Homo sapiens, the Ratio IC50 was found to be 3.7.
For the compound `O=c1oc2ccc(C(F)(F)F)cc2cc1CN1CCCC1`, the Activity with Rattus norvegicus [5] was determined as 88%; with Rattus norvegicus [6], 104%; in the data set with Rattus norvegicus [7], 77%. The half-inhibitory concentration (IC50) in [2] is 8.46 µM; at D(2) dopamine receptor, over 30 µM; in [3], over 100 µM.
On to `Cl.O=c1oc2ccc(C(F)(F)F)cc2cc1CN1CCCC1`, for which the solubility in [1] was over 5000 µg/mL.
